The source of these data is ChEMBL document CHEMBL1123823, “[1-Desamino, 7-lysine, 8-arginine]vasotocin: attachment of reporter groups and affinity ligands through the lysine side chain” (J Med Chem, 1987).

Assay [1] deals with Rattus norvegicus. The experiment in a line: Antidiuretic activity was determined in water loaded, ethanol-anesthetized rats. Type of assay: functional, Urine.
Assay [2] in a line: Toad bladder hydroosmotic activity was determined. It is filed as functional. The settings on record: read-out: ED50 (the source's name). In outline:
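Osmometric measurement of bladder water permeability. Bladders were suspended in humidified air, and paper disks holding 8 μL of hypertonic Ringer's, with or without peptide at various concentrations, were placed on the outer surface of the bladder wall. The Ringer's contained NaCl 110, KCl 3.5, CaCl₂ 1, MgCl₂ 1, glucose 5.5 and Tris-HCl 10 mmol/L, pH 7.5, 236 mOsm/kg H₂O. Dose-response curves were constructed.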

The test system of assay [3] is Rattus norvegicus. The experiment in a line: (§1) Pressor activity was determined in urethane-anesthetized, phenoxybenzamine treated rats. It is filed as functional.
Assay [4] deals with Rattus norvegicus. Described as §1. Type of assay: functional, organism-based. The settings on record: read-out: pA2 (converted).

Where a SMILES comes first, the peptide text is derived from it. Bridges are numbered along the chain shown (N, C = ends). [ ]: non-standard residue; d: D form. The star is where a group is joined. Benzoyl(4-N3) = [N-]=[N+]=Nc1ccc(C(=O)*)cc1; Mpa = O=C(O)CCS

In the assay with Rattus norvegicus [1], `CC[C@H](C)[C@@H]1NC(=O)[C@@H](Cc2ccc(O)cc2)NC(=O)CCSSC[C@@H](C(=O)N[C@H](CCCCNC(=O)CCCCC2SCC3NC(=O)NC32)C(=O)N[C@@H](CCCN=C(N)N)C(=O)NCC(N)=O)NC(=O)[C@H](CC(N)=O)NC(=O)[C@@H](CCC(N)=O)NC1=O` (stereo partly drawn) registered an Antidiuretic activity of 4.3 U/mg. For the same compound, the EC50 in assay [2] turned out to be 210 nM. Besides, in the assay on Rattus norvegicus [3], the Pressor activity came to 0 U/mg.

For the compound `CC[C@H](C)[C@@H]1NC(=O)[C@H](Cc2ccc(O)cc2)NC(=O)CCSSC[C@@H](C(=O)N[C@@H](CCCCNC(=O)c2ccc(N=[N+]=[N-])cc2)C(=O)N[C@@H](CCCN=C(N)N)C(=O)NCC(N)=O)NC(=O)[C@H](CC(N)=O)NC(=O)[C@H](CCC(N)=O)NC1=O` ([Mpa]YIQNCK(Benzoyl(4-N3))RG-NH2; disulfide 1-6) [listing 1 of 2 here], the Kb in the assay with Rattus norvegicus [4] is 251 nM. For the compound `CC[C@H](C)[C@@H]1NC(=O)[C@H](Cc2ccc(O)cc2)NC(=O)CCSSC[C@@H](C(=O)N[C@@H](CCCCNC(=O)c2ccc(N=[N+]=[N-])cc2)C(=O)N[C@@H](CCCN=C(N)N)C(=O)NCC(N)=O)NC(=O)[C@H](CC(N)=O)NC(=O)[C@H](CCC(N)=O)NC1=O` ([Mpa]YIQNCK(Benzoyl(4-N3))RG-NH2; disulfide 1-6) [listing 2 of 2 here], in the assay on Rattus norvegicus [1], the Antidiuretic activity worked out at 19.7 U/mg. Turning to `CC[C@H](C)[C@@H]1NC(=O)[C@H](Cc2ccc(O)cc2)NC(=O)CCSSC[C@@H](C(=O)N[C@@H](CCCCN)C(=O)N[C@@H](CCCN=C(N)N)C(=O)NCC(N)=O)NC(=O)[C@H](CC(N)=O)NC(=O)[C@H](CCC(N)=O)NC1=O` ([Mpa]YIQNCKRG-NH2; disulfide 1-6), the Antidiuretic activity in the assay on Rattus norvegicus [1] was determined as 29 U/mg. Moreover, the EC50 in assay [2] worked out at 22 nM. In addition, the Pressor activity with Rattus norvegicus [3] came to 0 U/mg. With `CC[C@H](C)[C@@H]1NC(=O)[C@H](Cc2ccc(O)cc2)NC(=O)CCSSC[C@@H](C(=O)N2CCC[C@H]2C(=O)N[C@@H](CCCN=C(N)N)C(=O)NCC(N)=O)NC(=O)[C@H](CC(N)=O)NC(=O)[C@H](CCC(N)=O)NC1=O` ([Mpa]YIQNCPRG-NH2; disulfide 1-6), the Antidiuretic activity in the assay with Rattus norvegicus [1] was determined as 890 U/mg. The compound also displayed a Pressor activity with Rattus norvegicus [3] of 256 U/mg. On to `N=C(N)NCCC[C@H](NC(=O)[C@@H]1CCCN1C(=O)[C@@H]1CSSC[C@H](N)C(=O)N[C@@H](Cc2ccc(O)cc2)C(=O)N[C@@H](Cc2ccccc2)C(=O)N[C@@H](CCC(N)=O)C(=O)N[C@@H](CC(N)=O)C(=O)N1)C(=O)NCC(N)=O` [VASOPRESSIN], for which the EC50 in assay [2] was 9.5 nM.

With `CC[C@H](C)[C@@H]1NC(=O)[C@H](Cc2ccc(O)cc2)NC(=O)[C@@H](N)CSSC[C@@H](C(=O)N2CCC[C@H]2C(=O)N[C@@H](CCCN=C(N)N)C(=O)NCC(N)=O)NC(=O)[C@H](CC(N)=O)NC(=O)[C@H](CCC(N)=O)NC1=O` [VASOTOCIN] (H-CYIQNCPRG-NH2; disulfide 1-6), the Antidiuretic activity in the assay on Rattus norvegicus [1] was determined as 231 U/mg. In the assay with Rattus norvegicus [3], the Pressor activity turned out to be 160 U/mg.
